# Screening results deposited in PubChem BioAssay by several laboratories.
# Rows were chosen to be rich in hits. Some 12% of all compounds tested hit in one or more screens of this group.
# b-catenin transl: modulators of beta-catenin nuclear translocation, primary screen, imaging, HeLa cells, immunofluorescence, high-content; hit rate 0.3% among 190,000; AID 1665, 2009; nuclear translocation activity, % at 5 µM;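 active = nuclear translocation activity above 50% at 5 µM, with a well cell count of 50 or more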;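 also: per-cell ratio of nuclear to cytoplasmic median beta-catenin stain intensity; plate controls were DMSO negative control for no effect and GSK-3 inhibitor IX positive control for full effect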
#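 Read-out: Nuclear/cytoplasmic beta-catenin signal ratio, % activation | Assay system: Human HeLa cell line | Times: 24 h compound exposure at 37°C, 5% CO2 | Signal: Fluorescence imaging of beta-catenin antibody stain plus DAPI | Dosing: 5 µM primary, 0.02–20 µM confirmation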
# CHOP inhibitor: inhibitors of CHOP promoter induction, primary screen, cell-based, unfolded protein response, luciferase reporter. CHO-K1 CHOP-promoter luciferase, tunicamycin-induced, 15-18 h. inhibition, % at 10 µM. hit rate 3.8% among 220,000;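 active = compounds that reduced the stress-induced luciferase reporter signal by more than about 70% of percent inhibition, limit read from the data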;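 also: 0% = tunicamycin plus vehicle and 100% = wells without tunicamycin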
# MT stabilizer: microtubule stabilizers in HeLa cells, primary screen, imaging, high-content imaging | HeLa tubulin immunostaining HCS, 24 h; share of cells brighter than vehicle mean+2SD | % tubulin-high responders, % at 10 µM | hit rate 0.83% among 200,000 | AID 2205, 2009;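 active = plate Z-score above 3 for both tubulin-high and condensed-nucleus cell shares, with cell loss under 80%, at 10 µM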;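 also: anti alpha tubulin signal scored within the nucleus-defined area of each cell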
# Dynein cargo inh: inhibitors of GR-EGFP nuclear translocation, primary screen, dynein cargo transport inhibitor project, imaging, high-content, 3617.4 mouse cells; z-score, hits read low; test concentration mostly 20 µM; stimulated with dexamethasone, 1 µM; stronger effect = lower value; hit rate 0.47% among 220,000;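 active = plate z-score of nuclear minus cytoplasmic receptor signal below a set negative limit, without overly bright fluorescence or cell loss, cut at about -3.5 in these data, passing the limit was not always enough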;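 also: z-score of nuclear minus cytoplasmic ring GR-EGFP intensity difference per well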
#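 Buffer or medium: tet-free medium with charcoal-stripped serum / Also added: dexamethasone agonist, 1.0 µM final, for 30 min / Timing: induction 48 h, compound 1 h, agonist 30 min / Measured by: high-content fluorescence imaging after fixation / Read-out: nuclear-to-cytoplasmic GR-EGFP distribution per well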
# Autophagy mod: autophagy modulators in MEF cells, primary screen, imaging, high-content, MEF GFP-LC3; MEF GFP-LC3 puncta imaging; test concentration mostly 10 µM; calls only at 10 µM (by protocol); hit rate 0.98% among 190,000; AID 463193, 2010;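 active = percentage of spot-positive cells more than 3 SD above its plate mean, without a fluorescence outlier flag or 80% toxicity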;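 also: spot-positive cell cutoff set from DMSO-treated cells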
# L major viab: Leishmania major promastigote growth inhibition, primary screen; Leishmania major promastigotes, resazurin fluorescence viability; inhibition, % at 10 µM; hit rate 9% among 200,000; in the data active = inhibition above about 50%;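 also: promastigotes grown with compound for 44 hours at 28 °C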
# Starred values were filed as active, the others as inactive; i = inactive; / = no result shown; + = active, no number.
SMILES,b-catenin transl,CHOP inhibitor,MT stabilizer,Dynein cargo inh,Autophagy mod,L major viab
COc1ccc(CCNC(=O)CCSc2nc(-c3ccco3)cc(C(F)(F)F)n2)cc1OC,-3,27,3,0.89,i,8
COC(=O)c1c(N2C(=O)CC(Sc3ccccc3C(=O)O)C2=O)sc2c1CCCC2 (centres undefined),-2,-1,2,-0.65,i,-8
Cc1cc(C)nc(SCC2COc3ccccc3O2)n1 (centres undefined),-1,11,5,1.2,i,-5
Nc1ncc(Br)cc1S(=O)(=O)NCCC(=O)Nc1cccc(Cl)c1,0,22,2,-0.26,i,64*
C=CCO/N=C(/C)c1ccc(Oc2cnccn2)cc1,-1,20,6,0.24,i,-10
O=C(Cn1c(=O)oc2ccccc21)N1CCN(c2ccccc2)CC1,-1,9,3,0.59,i,-1
CCNC(=S)N/N=C1\C(=O)c2cccc3cccc1c23,2,-10,3,-1.6,i,11
Nc1nc(Nc2cccc(F)c2)nc(NCc2ccco2)c1[N+](=O)[O-],3,84*,/,1.3,/,/
O=C(Cc1cccc2ccccc12)N1CCN(c2ncccn2)CC1,2,10,5,0.33,i,17
Cc1nc(C(=O)N2CCc3c([nH]c4ccccc34)C2c2cc(F)ccc2F)cs1 (centres undefined),2,-17,4,0.23,i,54*
CC(C)(C)C(=O)NC(=S)NNC(=O)c1ccncc1,0,15,3,-0.96,i,-3
CCOC(=O)N1C(=O)C2(CCCCC2)N(c2ccccc2Cl)C1=S,-3,60,6,1.4,i,16
CCC(=O)NC1=C(C#N)C2(CCCC2)Cc2ccccc21,-8,12,3,0.029,i,-1
CCN(Cc1ccncc1)C(=O)c1cccs1,1,6,2,-0.37,i,-5
COc1cccc(NC(=O)C2CCCN(S(=O)(=O)c3cccc4nsnc34)C2)c1 (centres undefined),/,68,5,0.53,i,5
Nc1cc(=O)[nH]c(SCC(=O)Nc2nc3ccc([N+](=O)[O-])cc3s2)n1,1,6,2,0.53,+,-6
COc1ccc(CNc2cc(NCCCO)c([N+](=O)[O-])c3nonc23)cc1,-1,1,2,-0.58,i,67*
COc1ccc(N=C2SC(CC(=O)Nc3ccccc3)C(=O)N2CCN2CCOCC2)cc1 (centres undefined),-2,-2,4,1,i,56*
Fc1ccc(Nc2ccnc(Nc3ccc(F)cc3)n2)cc1,3,20,5,1.7,i,95*
C/C(=N/N=C/c1ccc(N(C)C)cc1)c1ccccc1,/,58,2,2.1,i,80*
COc1ccc(Nc2nc(-c3ccc4c(c3)NC(=O)CO4)cs2)cc1,-2,23,4,1.7,i,40
Nc1ncnc2c1ncn2[C@@H]1O[C@H](C(=O)NC2CC2)[C@H](O)C1O (some centres undefined),/,-19,/,/,/,/
Cc1ccc(NC(=O)CC(=O)c2ccc([N+](=O)[O-])cc2)cc1S(=O)(=O)Nc1cccc(Cl)c1,1,47,3,-1.1,i,51*
Cc1ccc2nc(NC(=O)CCNS(=O)(=O)c3ccc(Br)s3)sc2c1,-3,71*,6,0.11,+,98*
CC(=O)Nc1ccc(S(=O)(=O)Nc2nc3ccccc3nc2N2CCc3ccccc3C2)cc1,-1,21,2,0.36,i,85*
SMILES,b-catenin transl,CHOP inhibitor,MT stabilizer,Dynein cargo inh,Autophagy mod,L major viab
COc1ccc(C(=O)N2CCN(c3cccc(Cl)c3)CC2)cc1,-2,20,2,0.31,i,-1
Clc1ccc(OCCn2ccnc2)c2ccccc12,0,7,4,0.13,i,96*
CC1=C(C(=O)N2CCCCC2)C(c2cccs2)C2=C(CCCC2=O)N1 (centres undefined),0,/,3,-0.6,i,-5
CN1CCN(C(=O)c2cn(-c3ccccc3)nc2-c2cccs2)CC1,0,-4,7,0.39,i,-5
Cc1ccc(N2CC(C(=O)Nc3nnc(SCC(=O)Nc4nc(C)cs4)s3)CC2=O)cc1 (centres undefined),0,71*,2,0.36,i,49
CN(CCc1cnn(C)c1)Cc1nc(CC2CC2)no1,0,7,3,0.58,i,-4
O=C(CC1C(=O)NCCN1C(=O)Nc1ccc(Cl)cc1)Nc1ccc(F)cc1 (centres undefined),1,12,2,-0.09,+,6
CC1CCCCC1NC(=O)c1cn(C)c2ccc(S(=O)(=O)N3CCCC3)cc2c1=O (centres undefined),/,23,4,0.23,i,37
CC1=CC(C)(C)n2c(O)c(N=N)c3cc(C)cc1c32,8,63,3,-0.045,i,2
CCN(CC(=O)Nc1ccc2c(c1)CCC2)Cc1nc2ccccc2c(=O)[nH]1,0,71*,4,-0.87,i,2
O=C(c1nc2ccc(Cl)cn2c1CNCC[C@@H]1C[C@@H]2C=C[C@H]1C2)N1CCCCCCC1,1,66,4,2.7,i,70*
CC(C)Cn1c(SC(C)C(=O)Nc2ccc3c(c2)OCCO3)nc2ccccc2c1=O (centres undefined),-3,76*,3,0.95,i,28
N#CCN1C(=O)C2CCCN2c2ccc(S(=O)(=O)N3CCOCC3)cc21 (centres undefined),2,1,4,-0.26,i,-2
CN(C)Cc1ccccc1Sc1cccc2ccccc12,2,47,2,-0.089,i,97*
O=C1CN(C(=O)c2ccc(Br)o2)C(c2ccccc2)c2cc(Cl)ccc2N1 (centres undefined),/,84*,8,0.96,i,87*
Cc1ccc(NC(=S)NC2CC3CCCC(C2)N3Cc2cccs2)cc1 (centres undefined),1,-25,3,-0.45,i,92*
Cc1ccc(N=c2ssnc2Cl)cc1,-3,5,2,-0.53,i,-11
Clc1ccc2oc(-c3ccccc3)cc(=NCCCN3CCOCC3)c2c1,-1,-10,5,2,i,99*
COc1ccc(-n2c(COc3cccc4cccnc34)nnc2SCC(=O)O)cc1,-1,3,1,0.16,i,-6
O=C(/C=C/c1ccccc1O)c1ccc(Cl)cc1,0,34,4,-3.2,i,100*
COc1cc(NC(=O)COC(=O)c2n[nH]c3ccccc23)c(C)cc1[N+](=O)[O-],-5,9,4,2.5,i,2
CCOC(=O)c1sc(SC)c2c1CCCC2=O,1,13,/,-0.51,/,/
CCNS(=O)(=O)c1ccc2nc(NC(=O)/C=C/c3cc(OC)c(OC)c(OC)c3)sc2c1,0,24,5,-0.66,i,52*
CCN1C(=O)CC(C(=O)OC)=C1C,-1,26,5,-0.51,i,6
Cc1nc(NC(=O)c2ccccc2)sc1-c1csc(Nc2ccc(Cl)cc2Cl)n1,/,36,5,0.66,i,54*
